Experimental data published in ChEMBL document CHEMBL1127066, “Discovery and structure-activity relationship of a series of 1-carba-1-dethiacephems exhibiting activity against methicillin-resistant Staphylococcus aureus” (J Med Chem, 1993).

Columns and labels:
Mus musculus = organism: Mus musculus; assay: In vitro plasma protein binding was evaluated using ICR mouse at 20 ug/mL; type: ADME
How it was run: (§1)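 Binding was measured by ultrafiltration (Centrifree micropartition) in pooled plasma (ICR mouse, Sprague–Dawley rat, rhesus monkey or human) at a drug concentration of 20 μg/mL.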

Rhesus monkey = assay: In vitro plasma protein binding was evaluated by using rhesus monkey at 20 ug/mL; type: ADME, Macaca mulatta; how it was run: as §1
Rattus norvegicus [1] = organism: Rattus norvegicus; assay: (§2) In vitro plasma protein binding was evaluated using Sprauge-Dawley rat at 20 ug/mL; type: ADME; how it was run: as §1
[2] = Percent urinary recovery (as total antibacterial activity) in monkeys dosed intravenously with 30 mg/kg; type: ADME, organism-based, Urine; set-up: dose 30 mg/kg, route intravenous; settings: simiiformes, in vivo, iv
How it was run: (§3)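 Male rhesus monkeys (n = 4) received 30 mg/kg iv in 0.9% saline. Cephalic-vein plasma was sampled over 8 h, and 0–24 h cumulative urine was collected in metabolism cages into 0.1 M sodium citrate, pH 6.5. Antibacterial activity was quantified by agar well diffusion bioassay against plasma- or citrate-based standard curves. Half-life was 0.693/β from the terminal phase, and urinary recovery was % of administered dose.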

[3] = Maximum concentration determined in monkeys dosed intravenously with 30 mg/kg; type: ADME, organism-based; set-up: dose 30 mg/kg, route intravenous; settings: simiiformes, in vivo, iv; how it was run: as §3
Streptococcus pneumoniae = assay: In vitro antimicrobial activity against Streptococcus pneumoniae PARK strain; type: functional
[4] = Maximum concentration determined in rats dosed intravenously with 20 mg/kg; type: ADME, organism-based; set-up: dose 20 mg/kg, route intravenous; settings: rat, in vivo, iv
How it was run: (§4)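 Male Sprague–Dawley rats (n = 4) were given 20 mg/kg iv in 0.9% saline through a jugular cannula, with serial plasma samples and cumulative urine collected over 6 h. Urine was collected into 0.1 M citrate, pH 6.5, and samples were stored at -70 °C. Drug was measured by agar well diffusion bioassay (E. coli ATCC4157 or M. luteus ATCC9241) against spiked standard curves. Half-life was 0.693/β from the terminal slope, and urinary recovery was % of dose.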

[5] = system: Staphylococcus epidermidis; assay: In vitro antimicrobial activity against Staphylococcus epidermidis 222 strain; type: functional
Pseudomonas aeruginosa [6] = assay: In vitro antimicrobial activity against Pseudomonas X239 strain; type: functional
Staphylococcus aureus [7] = assay: In vitro antimicrobial activity against Staphylococcus aureus X400 strain; type: functional
Staphylococcus aureus [8] = assay: In vitro evaluation of antimicrobial activity against heteroresistant Staphylococcus aureus ST 430 strain in trypticase soy broth with 4% sodium chloride; type: functional
Staphylococcus aureus [9] = assay: In vitro evaluation of antimicrobial activity against heteroresistant Staphylococcus aureus ST 430 strain in trypticase soy broth; type: functional
Staphylococcus aureus [10] = assay: In vitro antimicrobial activity against Staphylococcus aureus X1.1 strain; type: functional
Homo sapiens [11] = organism: Homo sapiens; assay: (§5) In vitro plasma protein binding was evaluated by using Human plasma at 20 ug/mL; type: ADME; how it was run: as §1
Staphylococcus aureus [12] = assay: In vitro evaluation of antimicrobial activity against 31 strains of heteroresistant Staphylococcus aureus in trypticase soy broth with 4% sodium chloride; type: functional
[13] = system: Staphylococcus epidermidis; assay: In vitro antimicrobial activity against Staphylococcus epidermidis 270 strain; type: functional
Enterobacter cloacae = assay: In vitro evaluation of antimicrobial activity against Enterobacter cloacae EB5 strain; type: functional
[14] = Half-life determined in rats dosed intravenously with 20 mg/kg; type: ADME, organism-based; set-up: dose 20 mg/kg, route intravenous; settings: rat, in vivo, iv; how it was run: as §4
Staphylococcus aureus [15] = assay: In vitro antimicrobial activity against Staphylococcus aureus S13E strain; type: functional
Pseudomonas aeruginosa [16] = assay: Antimicrobial activity against Pseudomonas PS18 strain; type: functional
Klebsiella = assay: In vitro antimicrobial activity against Klebsiella X26 strain; type: functional
Haemophilus influenzae = assay: In vitro antimicrobial activity against Haemophilus influenzae C.L. strain; type: functional
[17] = Half-life determined in monkeys dosed intravenously with 30 mg/kg; type: ADME, organism-based; set-up: dose 30 mg/kg, route intravenous; settings: simiiformes, in vivo, iv; how it was run: as §3
Escherichia coli = assay: In vitro evaluation of antimicrobial activity against Escherichia coli EC14 strain; type: functional
Rattus norvegicus [18] = assay: Percent urinary recovery (as total antibacterial activity) in rats dosed intravenously with 20 mg/kg; type: ADME, organism-based, Urine; set-up: dose 20 mg/kg, route intravenous; settings: in vivo, iv; how it was run: as §4
Rattus norvegicus [19] = organism: Rattus norvegicus; assay: as §2; type: functional; how it was run: as §1
Homo sapiens [20] = organism: Homo sapiens; assay: as §5; type: functional; how it was run: as §1

## Nc1nc(/C(=N\OCCF)C(=O)N[C@@H]2C(=O)N3C(C(=O)[O-])=C(Sc4nc5cnccc5s4)CC[C@H]23)cs1.[Na+]
Mus musculus
  Bound: 88.5%
Rhesus monkey
  Bound: 98.5%
Rattus norvegicus [1]
  Bound: 95%
[2]
  Recovery: 46.8%
[3]
  Cmax: 343 µg/mL
Streptococcus pneumoniae
  MIC: < 0.008 µg/mL
[4]
  Cmax: 56.7 µg/mL
[5]
  MIC: 0.5 µg/mL
Pseudomonas aeruginosa [6]
  MIC: 32 µg/mL
Staphylococcus aureus [7]
  MIC: 4 µg/mL
Staphylococcus aureus [8]
  MIC: 1 µg/mL
Staphylococcus aureus [9]
  MIC: 0.5 µg/mL
Staphylococcus aureus [10]
  MIC: 0.125 µg/mL
Homo sapiens [11]
  Bound: 96.6%
Staphylococcus aureus [12]
  MIC: 2.6 µg/mL
[13]
  MIC: 2 µg/mL
Enterobacter cloacae
  MIC: 1 µg/mL
[14]
  half-life: 35.1 min
Staphylococcus aureus [15]
  MIC: 0.5 µg/mL
Pseudomonas aeruginosa [16]
  MIC: 32 µg/mL
Klebsiella
  MIC: 0.03 µg/mL
Haemophilus influenzae
  MIC: 0.03 µg/mL
[17]
  half-life: 58.4 min
Escherichia coli
  MIC: 0.06 µg/mL
Rattus norvegicus [18]
  Recovery: 37.2%

## Nc1nc(/C(=N\OCCF)C(=O)N[C@@H]2C(=O)N3C(C(=O)[O-])=C(Sc4nncs4)CC[C@H]23)cs1.[Na+]
Mus musculus
  Bound: 36.2%
Rhesus monkey
  Bound: 49.1%
Rattus norvegicus [1]
  Bound: 63.1%
Streptococcus pneumoniae
  MIC: < 0.008 µg/mL
[5]
  MIC: 0.5 µg/mL
Pseudomonas aeruginosa [6]
  MIC: > 128 µg/mL
Staphylococcus aureus [7]
  MIC: 64 µg/mL
Staphylococcus aureus [10]
  MIC: 0.125 µg/mL
Homo sapiens [11]
  Bound: 36%
[13]
  MIC: 0.06 µg/mL
Enterobacter cloacae
  MIC: 0.5 µg/mL
Staphylococcus aureus [15]
  MIC: 16 µg/mL
Pseudomonas aeruginosa [16]
  MIC: 32 µg/mL
Klebsiella
  MIC: 0.015 µg/mL
Haemophilus influenzae
  MIC: 0.015 µg/mL
Escherichia coli
  MIC: 0.03 µg/mL

## CO/N=C(\C(=O)N[C@@H]1C(=O)N2C(C(=O)O)=C(CSc3nc(=O)c(O)nn3C)CS[C@H]12)c1csc(N)n1 [CEFTRIAXONE]
Rattus norvegicus [19]
  Bound: 88.5%
Homo sapiens [20]
  Bound: 94%
